System: MS2 coat protein
Test: apparent Kd, MS2 coat protein; higher = weaker binding; RNA-MaP array; FMN 200 µM where present
Procedure, shortened: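 Stalled E. coli RNA polymerase transcribed the designs on Illumina sequencing-chip clusters. SNAP-549-labelled MS2 coat protein was titrated from 0.7 or 1.5 nM, doubling to 3 µM, without and then with constant ligand, in 100 mM Tris-HCl pH 7.5, 80 mM KCl, 4 mM MgCl2, BSA, DTT, yeast tRNA and Tween-20. Per-cluster binding curves were fitted to green signal normalised to red-channel RNA signal and control-cluster median Fmax. The apparent Kd is the median of the filtered fits.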

[1] = designed as: OFF switch for flavin mononucleotide, no ligand
[2] = ligand present: flavin mononucleotide, designed as: OFF switch for flavin mononucleotide
[3] = designed as: ON switch for flavin mononucleotide, no ligand
[4] = ligand present: flavin mononucleotide, designed as: ON switch for flavin mononucleotide

Row | Sequence | apparent Kd [1] | apparent Kd [2] | apparent Kd [3] | apparent Kd [4]
1 | GGGUAGAUCCGAGGAUAUACAAUCCGGAAACGGUACAUGAGGAUCACCCAUGUAGAAGGCGGAUCUACAGGUACUAAAGUAGGG | 16 nM | 14.2 nM | – | –
2 | GGGUCAACAUGAGGAUCACCCAUGUAGGAUAUCGCUAUUGUAAUCAUGAAACAUGAUUACAAUAGCGAGAAGGACAUAUGCGGG | 42 nM | 74.1 nM | – | –
3 | GGGUCACAUGAGGAUCACCCAUGUGAGGAUAUGAUACUAUGUACUUCGGUACAUAGUAUCAGAAGGCACAUAAA | 36.6 nM | 123 nM | – | –
4 | GGGUGACAUGAGGAUCACCCAUGUGAGGAUAUCUGGAUACUCUUUAUUUUAGAUAUCCAGAGAAGGCACACCCU | 501 nM | 306 nM | – | –
5 | GGGUGAGACGAGAAGGGAUUUUCACAUGAGGAUCACCCAUGUCGAGUAGUCAGGAUAUCGGGCCAUGAUUACCCUAUAGAAGAC | – | – | 298 nM | 70.5 nM
6 | GGGUGAUCCUUAGGAUAUCCCGCGCCAAAGUGCGUUUAUACUACAUGAGGAUCACCCAUGUAACGGGAGAAGGGAGGAAGCCCG | – | – | 11 nM | 4.31 nM
7 | GGGUGGCGUAGAGGAUAUGUGUUACAUGAGGAUCACCCAUGUGCAUAUGAUGUUCGUGUGUGUGCAUAGAAGGCUACGUCGCUA | – | – | 28.3 nM | 24.3 nM
8 | GGGUGGCGUAUAGGAUAUAUGGUACAUGAGGAUCACCCAUGUACAUAUGAUGUUCAUGUUUGUGUAUAGAAGGAUACGUCGGGA | – | – | 9.44 nM | 8.86 nM
9 | GGGUGUGAAGGAUAUACAUGAGGAUCACCCAUGUGAGAGGAGGAGGUUGAGGAGGUUGGUAGAAGGUCAGGAGG | 169 nM | 142 nM | – | –
10 | GGGUUCAUCGGAGGAUAUCAUGUAAAUACAUGAGGAUCACCCAUGUCGAUGGAGACAUCGGAGAUUGAGAAGGCCGAUGUACCG | – | – | 186 nM | 9.18 nM
11 | GGUACCAACACAGGAUAUCCUAUCCUUUGGGUAGGAGAAGGGUGAAACAUGAGGAUCACCCAUGUGGUGCCAGGGCGUGAGCCC | – | – | 1230 nM | 206 nM
12 | GGUACUCAAAGAGUACCAAUACGAACAUGAGGAUCACCCAUGUAGGAUAUAAAACCGCCGGAGUAUUAGAAGGACAUGUGCCUA | 11.5 nM | 10.5 nM | – | –
13 | GGUACUCAAAGAGUACGGAGUCGAACAUGAGGAUCACCCAUGUAGGAUAUGCGAGUUUUGAAUUUGCAGAAGGACAUUUGCAGC | 9.62 nM | 11.2 nM | – | –
14 | GGUAGAAACAUUAACAUGAGGAUCACCCAUGUCAAAAGAAAUGAGGAUAUCGUAUACAAUGUAUAUGAGAAGGCAUGGUCUGCC | – | – | 9.17 nM | 6.45 nM
15 | GGUAGACAUGAGGAUCACCCAUGUGAGGAUAUCGUCAUAGAUGCAAAAGCAUCUAUGACGAGAAGGUACAUGCC | 33.1 nM | 34.3 nM | – | –
16 | GGUAUCCGGCAGGAUAUUGUGAGAAUCUGUAAGCGAGAAGGGCCAACAUGAGGAUCACCCAUGUACCAUUGAGA | 52.3 nM | 45.1 nM | – | –
17 | GGUCAACAUGAGGAUCACCCAUGUAAGCCAAGGCAAGGAUAUGGGUAUAGGGUACUAGGGUUAGAAGGUGCCAAUA | – | – | 144 nM | 182 nM
18 | GGUCGCAAGUAAGGAUAUGCAUAUGAAACAUAUGCAGAAGGUACAUGAGGAUCACCCAUGUUAAUGCAAAGCGAAUAAGCGACC | 15.5 nM | 19.6 nM | – | –
19 | GGUCGGAAUUUCGACGGCCUGAGGGAGGAUAUACAAGGCCGGCGUCGCACAUGAGGAUCACCCAUGUAGAAGGCCCAAGGCCUG | 6 nM | 7.2 nM | – | –
20 | GGUCGUCACAUUUACAUGAGGAUCACCCAUGUCGAAAGACAUGAGGAUAUGCUACCUAAUUGGUAGCAGAAGGCAUGGACGACC | – | – | 455 nM | 234 nM
21 | GGUGCCAUGUAGAAGGCAGAUCUGAUUCAGAUCUGAGGAUAUACAUGAGGAUCACCCAUGUAAAUGCACCGCACGAGAGUGCAA | 33.1 nM | 149 nM | – | –
22 | GGUGCGUAUGUGAGGAUAUGCUGGUCCUUGGAUCAGCAGAAGGCACAUGAGGAUCACCCAUGUGGUGUCGUACA | 347 nM | 40.1 nM | – | –
23 | GGUGCGUAUGUGAGGAUAUGCUGGUCCUUGGAUCAGCAGAAGGCACAUGAGGAUCACCCAUGUGGUGUCGUUCC | 397 nM | 29.3 nM | – | –

From the EternaBench riboswitch data
